Activity calls are given as the source filed them. The calls are words filed in the database; no cut-off is given here.
Key:
Plasmodium cynomolgi = assay: Antimalarial activity against sporozoite stage of Plasmodium cynomolgi infected in rhesus monkey assessed as radical curative activity measured for 90 days; assay type: functional, organism-based
[1] = tested on: Trypanosoma brucei rhodesiense; assay: Antitrypanosomal activity against blood stage of Trypanosoma rhodesiense infected in mouse; assay type: functional, organism-based
Mus musculus [2] = assay: Toxicity in mouse infected with blood stage of Plasmodium berghei assessed as mortality at 160 mg/kg, sc measured on day 2; assay type: organism-based; parameters: route subcutaneous, dose 160 mg/kg; conditions: in vivo
Method in brief: (§1)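 P. berghei-infected mice, five per group, after subcutaneous dosing. Deaths occurring 2 to 5 days after drug administration are scored as drug toxicity rather than infection.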

Plasmodium berghei [3] = assay: Antimalarial activity against blood stage of Plasmodium berghei infected in mouse assessed as increase in mean survival time at 160 mg/kg, sc; assay type: functional; conditions: route subcutaneous
Plasmodium berghei [4] = assay: Antimalarial activity against blood stage of Plasmodium berghei infected in mouse assessed as increase in mean survival time at 80 mg/kg, sc; assay type: functional; conditions: route subcutaneous
Plasmodium berghei [5] = assay: Antimalarial activity against blood stage of Plasmodium berghei infected in mouse assessed as increase in mean survival time at 640 mg/kg, sc; assay type: functional; conditions: route subcutaneous
Plasmodium berghei [6] = assay: Antimalarial activity against blood stage of Plasmodium berghei infected in mouse assessed as increase in mean survival time at 320 mg/kg, sc; assay type: functional; conditions: route subcutaneous
Mus musculus [7] = assay: Toxicity in mouse infected with blood stage of Plasmodium berghei assessed as mortality at 640 mg/kg, sc measured on day 3; assay type: organism-based; parameters: dose 640 mg/kg, route subcutaneous; conditions: in vivo; method in brief: as §1
Mus musculus [8] = assay: Toxicity in mouse infected with blood stage of Plasmodium berghei assessed as mortality at 320 mg/kg, sc measured on day 2; assay type: organism-based; parameters: dose 320 mg/kg, route subcutaneous; conditions: in vivo; method in brief: as §1
Leishmania donovani [9] = assay: Potency index, ratio of glucantime to compound for antileishmanial activity against Leishmania donovani infected in hamster assessed as 90% suppression of parasitemia at 208 mg/kg/day, im bid administered 4 days measured for 8 days; assay type: functional; conditions: route intramuscular
Method in brief: (§2)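 Hamsters infected with Leishmania donovani were assessed in an 8-day test. Seven animals per drug level received 208, 52 or 13 mg/kg/day. Percent suppression of parasites was calculated against infected, untreated controls (seven to ten animals). Glucantime index G = SD90 of Glucantime / SD90 of the new drug, where SD90 is the dose giving 90% parasite suppression.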

Mus musculus [10] = assay: Toxicity in mouse infected with blood stage of Plasmodium berghei assessed as mortality at 640 mg/kg, sc measured on day 2; assay type: organism-based; parameters: dose 640 mg/kg, route subcutaneous; conditions: in vivo; method in brief: as §1
Mus musculus [11] = assay: Toxicity in mouse infected with blood stage of Plasmodium berghei assessed as mortality at 320 mg/kg, sc measured on day 5; assay type: organism-based; parameters: dose 320 mg/kg, route subcutaneous; conditions: in vivo; method in brief: as §1
Leishmania donovani [12] = assay: Antileishmanial activity against Leishmania donovani infected in hamster assessed as inhibition of parasitemia at 52 mg/kg/day, im bid administered for 4 days relative to control; assay type: functional; conditions: 96 h, route intramuscular; method in brief: as §2
Mus musculus [13] = assay: Toxicity in mouse infected with blood stage of Plasmodium berghei assessed as mortality at 640 mg/kg, sc measured on day 5; assay type: organism-based; parameters: dose 640 mg/kg, route subcutaneous; conditions: in vivo; method in brief: as §1
Mus musculus [14] = assay: Toxicity in mouse infected with blood stage of Plasmodium berghei assessed as mortality at 160 mg/kg, sc measured on day 1; assay type: organism-based; parameters: dose 160 mg/kg, route subcutaneous; conditions: in vivo
Leishmania donovani [15] = assay: Potency index, ratio of glucantime to compound for antileishmanial activity against Leishmania donovani infected in hamster assessed as 90% suppression of parasitemia at 13 mg/kg/day, im bid administered 4 days measured for 8 days; assay type: functional; conditions: route intramuscular; method in brief: as §2
Mus musculus [16] = assay: Toxicity in mouse infected with blood stage of Plasmodium berghei assessed as mortality at 80 to 640 mg/kg, sc measured for 5 days; assay type: organism-based; parameters: dose 80-640 mg/kg, route subcutaneous; conditions: in vivo, 120 h; method in brief: as §1
Leishmania donovani [17] = assay: Potency index, ratio of glucantime to compound for antileishmanial activity against Leishmania donovani infected in hamster assessed as 90% suppression of parasitemia at 3.25 mg/kg/day, im bid administered 4 days measured for 8 days; assay type: functional; conditions: route intramuscular
Schistosoma mansoni = assay: Antiparasitic activity against Schistosoma mansoni infected in mouse assessed as survival up to 49 days at 1280 mg/kg, sc administered through peanut oil on day 2 post infection; assay type: functional, organism-based; parameters: dose 1280 mg/kg
Leishmania donovani [18] = assay: Potency index, ratio of glucantime to compound for antileishmanial activity against Leishmania donovani infected in hamster assessed as 90% suppression of parasitemia at 13 to 208 mg/kg/day, im bid administered 4 days measured for 8 days; assay type: functional; conditions: route intramuscular; method in brief: as §2

Compound	Activity (Plasmodium cynomolgi)	Activity (Mus musculus [2])	Survival (Plasmodium berghei [3])	Survival (Plasmodium berghei [4])	Survival (Plasmodium berghei [5])	Survival (Plasmodium berghei [6])	Activity (Mus musculus [11])	Activity (Mus musculus [13])	also measured
COc1cc(NC(C)CCCN)c2nc(Cl)ccc2c1.O=C(O)/C=C\C(=O)O (stereo unspecified)	inactive	Toxic	3 days	1.2 days	5.5 days	4 days			Activity [1]: inactive; Activity (Mus musculus [7]): Toxic; Activity (Mus musculus [8]): Toxic; Ratio (Leishmania donovani [9]): 0.3
C=Cc1ccc2cc(OC)cc(NC(C)CCCN)c2n1.O=C(O)/C=C/C(=O)O (stereo unspecified)		Toxic	3.3 days	2.9 days	7.9 days	5.3 days			Activity (Mus musculus [10]): Toxic; Activity (Mus musculus [8]): Toxic
COc1cc(NC(C)CCCN)c2nc(N(C)C)ccc2c1.O=C(O)/C=C/C(=O)O (stereo unspecified)			5.2 days	4.9 days			Toxic	Toxic	inhibition in vivo at 52 mg/kg/day (Leishmania donovani [12]): 99%; Activity (Mus musculus [14]): Toxic
COc1cc(NC(C)CCCN)c2nc(OC)ccc2c1.O=C(O)/C=C\C(=O)O (stereo unspecified)	inactive		7.9 days	6.1 days			Toxic	Toxic	Activity (Mus musculus [14]): Toxic; Ratio (Leishmania donovani [15]): 2.4
CCc1ccc2cc(OC)cc(NC(C)CCCN)c2n1.O=C(O)/C=C\C(=O)O (stereo unspecified)	inactive		8.3 days	6.7 days	13.9 days	9.9 days			Activity (Mus musculus [16]): Non-toxic; Ratio (Leishmania donovani [17]): 10; Activity (Schistosoma mansoni): inactive
COc1cc(NC(C)CCCN)c2nc(N)ccc2c1.O=C(O)/C=C\C(=O)O (stereo unspecified)									Activity (Schistosoma mansoni): inactive; Ratio (Leishmania donovani [18]): 0
COc1cc(NC(C)CCCN)c2ncccc2c1 (stereo unspecified) [PRIMAQUINE]		Toxic	10.8 days	9.4 days			Toxic	Toxic	Ratio (Leishmania donovani [18]): 0.96

Reference: ChEMBL document CHEMBL3244124, “Synthesis of 2-substituted primaquine analogues as potential antimalarials” (J Med Chem, 1978)
